Data as given in ChEMBL document CHEMBL1141315, “Structures and radical-scavenging activities of phenolic constituents from the bark of Picea jezoensis var. jezoensis” (J Nat Prod, 2007).
pIC50: −log10 of the molar value.

What was measured:
[1] = system: Radical scavenging activity; test: Antioxidant activity assessed as DPPH radical scavenging activity; format: functional
Outline: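 Test sample in EtOH mixed with 0.1 M HOAc–NaOAc buffer (pH 5.5) and DPPH in EtOH (800 µM stock). Reacted 30 min at room temperature in microplate wells; absorbance read at 517 nm. Value reported as SC50 (50% scavenging concentration).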

[2] = Antioxidant activity assessed as superoxide anion radical scavenging activity; format: functional
Outline: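 Superoxide generated by xanthine–xanthine oxidase in 0.05 M Na2CO3 (pH 10.2) with xanthine, EDTA, BSA and nitroblue tetrazolium (stocks 3 mM, 3 mM, 1.5 mg/mL, 0.75 mM); reaction started with xanthine oxidase (0.1 mg/mL stock). Incubated 20 min at 25 °C, stopped with CuCl2, absorbance at 560 nm; IC50 reported.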

O=C1C=C2O[C@H](c3ccc(O)c(O)c3)[C@@H](O)[C@@H]3c4c(O)cc(O)cc4[C@H](C23)[C@H](c2ccc(O)c(O)c2)C1 (stereo partly specified)
SC50 [1]: 3.83 µM

O=C1c2c(O)cc(O)cc2O[C@H](c2ccc(O)c(O)c2)[C@H]1O [(+)-TAXIFOLIN]
SC50 [1]: 10.4 µM
pIC50 [2]: 5.85

Oc1cc(O)c2c(c1)O[C@H](c1ccc(O)c(O)c1)[C@@H](O)C2 [CIANIDANOL]
SC50 [1]: 11.4 µM
pIC50 [2]: 5.64

O=C(O)/C=C/c1ccc(O)cc1 [COUMARIC ACID]
SC50 [1]: 117 µM
pIC50 [2]: 3.98

COc1cc([C@@H]2Oc3c(OC)cc(CCCO)cc3[C@H]2CO)ccc1O [DIHYDRODEHYDRODICONIFERYL ALCOHOL]
SC50 [1]: 69.1 µM
pIC50 [2]: 3.46

O=C(O)c1cc(O)c(O)c(O)c1 [GALLIC ACID]
SC50 [1]: 8.08 µM
pIC50 [2]: 6.28

COc1cc([C@H]2c3cc(O)c(OC)cc3C[C@@H](CO)[C@@H]2CO)ccc1O [ISOLARICIRESINOL]
SC50 [1]: 13.7 µM
pIC50 [2]: 4.15

Oc1cc(O)cc([C@@H]2c3c(cc(O)c4c3O[C@H](c3ccc(O)c(O)c3)[C@@H](O)C4)O[C@H]2c2ccc(O)c(O)c2)c1 [JEZONOCINOL A]
SC50 [1]: 9.92 µM
pIC50 [2]: 5.69

Oc1cc(O)cc([C@H]2c3c(cc(O)c4c3O[C@H](c3ccc(O)c(O)c3)[C@@H](O)C4)O[C@@H]2c2ccc(O)c(O)c2)c1 [JEZONOCINOL B]
SC50 [1]: 11.8 µM
pIC50 [2]: 5.74

O=Cc1ccc(O)c(O)c1 [PROTOCATECHUALDEHYDE]
SC50 [1]: 12.2 µM
pIC50 [2]: 4.60

O=C(O)c1ccc(O)c(O)c1 [PROTOCATECHUIC ACID]
SC50 [1]: 17.3 µM
pIC50 [2]: 5.48
